Reference: paper PMC3578163 (Chemical research in toxicology, 2013)
Read-outs that look alike come from different tables or passages of the source.

Experiments:
[1] = tested on: peroxisome proliferator activated receptor alpha (PPARα); details: FLAP-independent inhibition of PPARα; cited from earlier work
hpol κ^19–526 [2] = molecular target: T1, hpol κ^19–526 (Homo sapiens, UniProt Q9UBT6); test: polymerase-catalyzed primer extension; type: biochemical; details: read-out: IC50 for inhibition of DNA polymerase activity; five-minute time point; all four dNTPs 0.25 mM, MgCl2 5 mM; 20 nM enzyme, 200 nM DNA, 37 °C
T1 sequence (Q9UBT6 19-526): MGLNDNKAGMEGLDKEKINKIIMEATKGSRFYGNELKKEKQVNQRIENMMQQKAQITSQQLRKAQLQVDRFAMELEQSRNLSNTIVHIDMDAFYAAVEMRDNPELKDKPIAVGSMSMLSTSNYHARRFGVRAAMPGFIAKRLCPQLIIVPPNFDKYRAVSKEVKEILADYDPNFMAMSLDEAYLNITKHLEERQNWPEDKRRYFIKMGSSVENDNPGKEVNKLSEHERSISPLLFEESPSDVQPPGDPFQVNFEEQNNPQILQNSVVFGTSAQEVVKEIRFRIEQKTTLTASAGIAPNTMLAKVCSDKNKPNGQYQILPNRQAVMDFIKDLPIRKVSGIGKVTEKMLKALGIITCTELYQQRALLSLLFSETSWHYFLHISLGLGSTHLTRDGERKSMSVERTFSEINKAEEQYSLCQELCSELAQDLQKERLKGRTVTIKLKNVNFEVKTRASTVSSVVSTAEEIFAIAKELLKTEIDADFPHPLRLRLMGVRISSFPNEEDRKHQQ

COX1 = details: read-out: IC50 value for COX1 inhibition; in vitro activity assays; cited from earlier work
hpol κ^19–526 [3] = molecular target: T1, hpol κ^19–526; type: binding; details: for Kd: read-out: Kd,DNA (polymerase binding to primer-template DNA)
Procedure, shortened: (§1)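 Recombinant human polymerase (His/GST-tagged, expressed in E. coli BL21(DE3), tags cleaved) titrated into 2 nM FAM-labelled 13/18-mer primer-template at 25 °C. Buffer: 50 mM HEPES pH 7.5, 10 mM KOAc, 10 mM MgCl₂, 0.1 mM ZnCl₂, 0.1 mM EDTA, 10% DMSO, 0.1 mg/mL BSA. MK886 at 0–250 μM, with DMSO as control. Polarization read at ex 485/em 525 nm. Kd fitted with total DNA held constant.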

hpol ι^26–446 [4] = molecular target: T2, hpol ι^26–446 (Homo sapiens, UniProt Q9UNA4); test: polymerase-catalyzed primer extension; type: biochemical; details: read-out: IC50 for inhibition of DNA polymerase activity; all four dNTPs 0.25 mM, MgCl2 5 mM; 20 nM enzyme, 200 nM DNA, 37 °C
T2 sequence (Q9UNA4 26-446): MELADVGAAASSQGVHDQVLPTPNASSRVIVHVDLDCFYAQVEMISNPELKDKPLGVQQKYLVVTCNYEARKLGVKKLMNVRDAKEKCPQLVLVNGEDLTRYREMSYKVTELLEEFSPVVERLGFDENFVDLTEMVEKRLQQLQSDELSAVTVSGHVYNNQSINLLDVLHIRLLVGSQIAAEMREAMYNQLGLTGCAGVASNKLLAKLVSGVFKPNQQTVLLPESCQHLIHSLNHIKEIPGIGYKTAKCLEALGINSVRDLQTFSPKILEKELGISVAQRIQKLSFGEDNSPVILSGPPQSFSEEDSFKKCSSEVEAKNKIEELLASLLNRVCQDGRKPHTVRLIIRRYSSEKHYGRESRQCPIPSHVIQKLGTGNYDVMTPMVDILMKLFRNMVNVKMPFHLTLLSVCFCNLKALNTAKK

hpol ι^26–446 [5] = molecular target: T2, hpol ι^26–446; type: binding; details: for Kd: read-out: Kd,DNA (polymerase binding to primer-template DNA)
Procedure, shortened: as §1

hpol η^1–437 = molecular target: T3, hpol η^1–437 (Homo sapiens, UniProt Q9Y253); test: polymerase-catalyzed primer extension; type: biochemical; details: read-out: IC50 for inhibition of DNA polymerase activity; all four dNTPs 0.25 mM, MgCl2 5 mM; 20 nM enzyme, 200 nM DNA, 37 °C
T3 sequence (Q9Y253 1-437): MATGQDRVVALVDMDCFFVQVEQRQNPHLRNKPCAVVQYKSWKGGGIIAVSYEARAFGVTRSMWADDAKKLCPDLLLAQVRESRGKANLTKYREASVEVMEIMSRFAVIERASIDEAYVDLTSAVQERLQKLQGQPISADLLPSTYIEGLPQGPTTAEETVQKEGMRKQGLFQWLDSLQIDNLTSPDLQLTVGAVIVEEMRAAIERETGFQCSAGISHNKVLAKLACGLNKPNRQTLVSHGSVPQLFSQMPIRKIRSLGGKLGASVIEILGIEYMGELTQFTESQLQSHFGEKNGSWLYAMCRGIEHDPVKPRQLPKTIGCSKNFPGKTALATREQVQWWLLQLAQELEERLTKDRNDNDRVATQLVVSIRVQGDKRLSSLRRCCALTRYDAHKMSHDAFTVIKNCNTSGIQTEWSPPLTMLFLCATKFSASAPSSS

hpol ι^26–446 [6] = molecular target: T2, hpol ι^26–446; test: steady-state single-nucleotide; type: biochemical; details: for kcat: dCTP insertion
Procedure, shortened: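 Single dCTP insertion on a FAM-labelled primer-template: 5 nM enzyme, 100 nM DNA. Started with dCTP (10 concentrations, 1–1500 μM) plus 2 mM Mg²⁺. MK886 at 20 nM, 50 nM, 1 μM or 10 μM, or DMSO. Time points quenched with 95% formamide/20 mM EDTA; products resolved on 16% acrylamide/7 M urea gels. Velocities fitted to Michaelis–Menten; kcat and KM taken after enzyme correction.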

IC50 (hpol κ^19–526 [2]): 63800 ± 1700 nM
change in binding affinity for hpol κ relative to that observed for hpol ι^26–446 (hpol κ^19–526 [3]; hpol κ vs hpol ι^26–446): ~ 2 fold
Kd (hpol κ^19–526 [3]; 25 μM MK886): 26 ± 9.1 nM
Kd (hpol κ^19–526 [3]; 50 μM MK886): 24.1 ± 9.4 nM
Kd (hpol κ^19–526 [3]; 100 μM MK886): 31.3 ± 12.1 nM
Kd (hpol κ^19–526 [3]; 150 μM MK886): 70.4 ± 15.7 nM
Kd (hpol κ^19–526 [3]; 250 μM MK886): 67.9 ± 17.1 nM
IC50 (hpol ι^26–446 [4]): 8200 ± 600 nM
change in the affinity for DNA relative to the DMSO control (hpol ι^26–446 [5]; 10 μM MK886): no observed change
fold increase in the Kd,DNA (hpol ι^26–446 [5]; MK886 at or above 100 μM): > 2 fold
Kd (hpol ι^26–446 [5]; 100 μM MK886): 18.8 ± 2.7 nM
Kd (hpol ι^26–446 [5]; 150 μM MK886): 16.4 ± 2.1 nM
Kd (hpol ι^26–446 [5]; 250 μM MK886): 38.8 ± 17.1 nM
IC50 (hpol η^1–437): 45800 ± 8400 nM
kcat (hpol ι^26–446 [6]; 0.02 μM MK886): 0.0233 ± 0.0017 s⁻¹
Fold decrease in kcat/KM,dNTP (hpol ι^26–446 [6]; 0.02 μM MK886 vs no inhibitor): 1.5
kcat (hpol ι^26–446 [6]; 0.05 μM MK886): 0.02 ± 0.0017 s⁻¹
Fold decrease in kcat/KM,dNTP (hpol ι^26–446 [6]; 0.05 μM MK886 vs no inhibitor): 2.1
kcat (hpol ι^26–446 [6]; 1 μM MK886): 0.0267 ± 0.0017 s⁻¹
Fold decrease in kcat/KM,dNTP (hpol ι^26–446 [6]; 1 μM MK886 vs no inhibitor): 2.1
kcat (hpol ι^26–446 [6]; 10 μM MK886): 0.025 ± 0.0017 s⁻¹
Fold decrease in kcat/KM,dNTP (hpol ι^26–446 [6]; 10 μM MK886 vs no inhibitor): 2.8
mechanism of inhibition of DNA polymerase activity (hpol ι^26–446 [6]; single-nucleotide insertion, kcat and Km,dNTP both altered): mixed-model of inhibition
SMILES: CC(C)c1ccc2c(c1)c(SC(C)(C)C)c(CC(C)(C)C(=O)O)n2Cc1ccc(Cl)cc1 [MK886, 3-[1-(4-chlorobenzyl)-3-t-butyl-thio-5-isoproylindol-2-yl]-2,2-dimethylpropanoic acid]
concentration at which apoptosis is induced [1]: above 10 μM
IC50 (COX1): 8000 nM
